T cruzi intra: blocks T. cruzi growth inside host cells; hit rate 4.9% among 22,000; intracellular Trypanosoma cruzi in host cells, plate reader; activity score (inhibition), % at 5.01 µM; in the data active means activity score above about 55%;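 further: parasites and compound incubated about four days before reading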
INS-1E rescue: INS-1E beta cell protection from cytokine death; hit rate 0.1% among 20,000; protection from cytokine-induced ATP loss, % at 10 µM; AID 488910; INS-1E cytokine-induced death, ATP luminescence, 48 h; normalised: neutral wells 0, positive control 100;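 active means mean replicate protection from cytokine-induced ATP loss at least 50% and at least 75% of replicates each reaching 50%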
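Assay system: INS-1E rat insulinoma cells. Amount: 8000 cells per well. Medium: phenol-red-free RPMI with 5% fetal bovine serum. Reagent: IL-1β, TNF-α and IFN-γ cytokine mix. Doses: one compound concentration, pin transfer. Schedule: 48 h co-treatment, 10 min post-lysis read. Detection: CellTiter-Glo luminescence measuring cellular ATP.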
A1 apoptosis 2: A1 inhibition read as caspase activation | AID 2465 | caspase activation, % (no concentration beside the values) | MEF A1-2A-BIM cells, caspase-Glo luminescence, 3 h; percent of clofoctol response, DMSO zero | 24,000 tested, under 10 active; in the data active means caspase activation above about 5.9%
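Evaluation: Caspase-3/7 activity from luminescence increase | Assay system: A1-2A-BIM mouse embryonic fibroblasts | Quantity: 2500 MEF cells/well | Medium: RPMI-1640 plus 10% FBS | Detection: Caspase-Glo 3/7 luminescence, 1 h at room temperature | Dosing: 50 nL compound per well, pinned | Timing: Cells settled overnight, compound exposure 3 h at 37 °C, 5% CO2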
Of the large screens only hits and unclear results are named; the others gave an inactive call. This is one part of a sample in which hits are shown more often than they occur.

C[C@@H]1CN([C@H](C)CO)C(=O)Cc2cc(N(C)C)ccc2O[C@@H]1CN(C)Cc1ccc(Oc2ccccc2)cc1	none
C[C@@H]1CN([C@H](C)CO)C(=O)c2cccc(NS(=O)(=O)c3cn(C)cn3)c2O[C@H]1CN(C)CC1CCCCC1	none (no result: A1 apoptosis 2)
Cc1noc(C)c1NC(=O)Nc1ccc2c(c1)C(=O)N([C@H](C)CO)C[C@@H](C)[C@@H](CN(C)Cc1ccc(C(=O)Nc3ccccc3N)cc1)O2	none
COc1ccc(S(=O)(=O)Nc2ccc3c(c2)CC(=O)N([C@@H](C)CO)C[C@H](C)[C@@H](CN(C)S(=O)(=O)c2ccc(OC)cc2)O3)cc1	none
C[C@H](CO)N1C[C@H](C)[C@@H](CN(C)C(=O)Nc2ccc(C(F)(F)F)cc2)Oc2ccc(NC(=O)Nc3ccc4c(c3)OCO4)cc2CC1=O	none (no result: T cruzi intra, INS-1E rescue)
C[C@H]1CN([C@@H](C)CO)C(=O)c2cccc(NC(=O)c3ccncc3)c2O[C@@H]1CN(C)Cc1ccc(C(=O)Nc2ccccc2N)cc1	none (no result: T cruzi intra, INS-1E rescue)
C[C@@H]1CN([C@H](C)CO)C(=O)c2cccc(NS(=O)(=O)c3cn(C)cn3)c2O[C@@H]1CN(C)CC1CCCCC1	T cruzi intra 60
C[C@@H]1CN([C@H](C)CO)C(=O)c2cc(NC(=O)CCCN(C)C)ccc2O[C@@H]1CN(C)S(C)(=O)=O	none
C[C@H]1CN([C@@H](C)CO)C(=O)Cc2cc(NC(=O)Nc3cccc4ccccc34)ccc2O[C@@H]1CN(C)Cc1ccc(Oc2ccccc2)cc1	T cruzi intra 70.4
C[C@@H]1CN([C@H](C)CO)C(=O)Cc2cc(NC(=O)Nc3ccc(C(F)(F)F)cc3)ccc2O[C@H]1CN(C)Cc1ccncc1	none
C[C@H]1CN([C@@H](C)CO)C(=O)c2cccc(NC(=O)Nc3ccc4c(c3)OCO4)c2O[C@H]1CN(C)Cc1ccc(C(F)(F)F)cc1	none
C[C@H](CO)N1C[C@H](C)[C@H](CN(C)S(=O)(=O)c2ccc(Cl)cc2)Oc2ccc(NS(=O)(=O)c3ccc(F)cc3)cc2CC1=O	none (no result: A1 apoptosis 2)
Cc1noc(C)c1NC(=O)N(C)C[C@@H]1Oc2c(NS(=O)(=O)c3cn(C)cn3)cccc2C(=O)N([C@H](C)CO)C[C@@H]1C	none
CCCN(C)C[C@@H]1OCCCC[C@@H](C)Oc2ccc(NC(=O)Nc3ccc(F)cc3)cc2C(=O)N([C@H](C)CO)C[C@@H]1C	none
Cc1noc(C)c1S(=O)(=O)N(C)C[C@@H]1OCCCC[C@H](C)Oc2ccc(NC(=O)Nc3ccc(C(F)(F)F)cc3)cc2C(=O)N([C@H](C)CO)C[C@H]1C	none (no result: T cruzi intra, INS-1E rescue)
C[C@@H]1CN([C@H](C)CO)C(=O)Cc2cc(NC(=O)Nc3ccc(C(F)(F)F)cc3)ccc2O[C@H]1CN(C)Cc1ccc(C(F)(F)F)cc1	T cruzi intra 80.8
C[C@H](CO)N1C[C@H](C)[C@H](CN(C)Cc2ccccc2)Oc2c(NC(=O)c3ccc(-c4nccs4)cc3)cccc2C1=O	none (no result: A1 apoptosis 2)
C[C@H](CO)N1C[C@H](C)[C@@H](CN(C)C(=O)Nc2cccc3ccccc23)Oc2c(NC(=O)c3cnccn3)cccc2C1=O	none
C[C@@H]1CN([C@H](C)CO)C(=O)c2cc(NC(=O)Nc3ccc(F)cc3)ccc2O[C@@H](C)CCCCO[C@@H]1CN(C)Cc1ccc(Cl)c(Cl)c1	none (no result: T cruzi intra, INS-1E rescue)
Cc1ccc(S(=O)(=O)Nc2ccc3c(c2)C(=O)N([C@@H](C)CO)C[C@H](C)[C@H](CN(C)C(=O)NC2CCCCC2)OCCCC[C@H](C)O3)cc1	none (no result: T cruzi intra, INS-1E rescue)
C[C@@H]1CN([C@@H](C)CO)C(=O)c2cccc(NC(=O)NC3CCCCC3)c2O[C@@H]1CN(C)Cc1ccc(C(=O)Nc2ccccc2N)cc1	none (no result: A1 apoptosis 2)
COc1ccc(S(=O)(=O)Nc2ccc3c(c2)CC(=O)N([C@H](C)CO)C[C@@H](C)[C@@H](CN(C)S(=O)(=O)c2ccc(Cl)cc2)O3)cc1	T cruzi intra 60.0
C[C@H](CO)N1C[C@H](C)[C@H](CN(C)C(=O)Nc2ccc(F)cc2)Oc2ncc(-c3cccc(C(F)(F)F)c3)cc2C1=O	none (no result: INS-1E rescue)
Cc1noc(C)c1S(=O)(=O)Nc1ccc2c(c1)C(=O)N([C@H](C)CO)C[C@@H](C)[C@@H](CN(C)Cc1ccc(C(=O)Nc3ccccc3N)cc1)O2	T cruzi intra 64.7
C[C@H]1CN([C@@H](C)CO)C(=O)Cc2cc(N(C)C)ccc2O[C@H]1CN(C)Cc1ccc(Oc2ccccc2)cc1	T cruzi intra 75.7 (no result: A1 apoptosis 2)
C[C@@H]1CN([C@H](C)CO)C(=O)c2cccc(NC(=O)c3ccncc3)c2O[C@H]1CN(C)Cc1ccc(Cl)c(Cl)c1	T cruzi intra 76
CNC[C@@H]1Oc2c(NC(=O)NC3CCCCC3)cccc2C(=O)N([C@@H](C)CO)C[C@@H]1C	none

Compound activity as filed in PubChem BioAssay.
